Data as given in ChEMBL document CHEMBL1147082 (Proc Natl Acad Sci U S A, 2007).
The source made the active and inactive calls. No cut-off for these calls is given here.

Key:
[1] = target: T1, Glucocorticoid receptor (Homo sapiens) (UniProt P04150); settings: CV-1
T1 sequence (whole entry): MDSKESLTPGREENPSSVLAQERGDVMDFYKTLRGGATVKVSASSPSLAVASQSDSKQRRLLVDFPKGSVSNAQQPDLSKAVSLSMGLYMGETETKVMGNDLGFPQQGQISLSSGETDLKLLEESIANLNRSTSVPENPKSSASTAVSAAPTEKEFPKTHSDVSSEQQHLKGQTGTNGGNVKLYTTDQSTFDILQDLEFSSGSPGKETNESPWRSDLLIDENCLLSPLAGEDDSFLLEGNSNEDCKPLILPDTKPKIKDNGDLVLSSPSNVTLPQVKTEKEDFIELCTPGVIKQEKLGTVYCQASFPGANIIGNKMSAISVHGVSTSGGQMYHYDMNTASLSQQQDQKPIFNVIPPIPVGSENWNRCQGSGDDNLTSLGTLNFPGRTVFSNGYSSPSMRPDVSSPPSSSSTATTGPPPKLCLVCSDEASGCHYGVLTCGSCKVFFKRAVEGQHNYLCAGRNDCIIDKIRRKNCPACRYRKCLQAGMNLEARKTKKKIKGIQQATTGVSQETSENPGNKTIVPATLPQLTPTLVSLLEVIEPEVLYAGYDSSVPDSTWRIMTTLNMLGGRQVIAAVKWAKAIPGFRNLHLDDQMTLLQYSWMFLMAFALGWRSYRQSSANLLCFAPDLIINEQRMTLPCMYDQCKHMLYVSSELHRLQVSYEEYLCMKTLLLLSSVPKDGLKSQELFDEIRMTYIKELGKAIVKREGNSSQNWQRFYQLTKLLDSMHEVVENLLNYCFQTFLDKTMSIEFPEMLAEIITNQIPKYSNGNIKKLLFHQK

Mus musculus [2] = organism: Mus musculus; experiment: Toxicity in Swiss-Webster mouse assessed as increase in body fat after 28 days relative to control; assay type: organism-based; settings: in vivo, 672 h
In short: (§1)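 Male Swiss–Webster mice, three months old, singly housed, 12-h light cycle, chow ad libitum. Oral treatment for 28 days with vehicle or 3, 10, 30 mg/kg. Percentage body fat measured by DEXA, compared against vehicle controls.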

Mus musculus [3] = experiment: Inhibition of collagen-induced arthritis in DBA/1 mouse at less than 3 mg/kg, po after 15 days; assay type: functional, organism-based; set-up: dose 3 mg/kg
In short: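 Female DBA/1 mice, 6–8 weeks old, acclimatized 10 days. Bovine type II collagen (stored at 4 mg/ml in 0.01 M acetic acid) with complete Freund's adjuvant given intradermally at tail base on days 1 and 7. Daily oral gavage days 17–31 (15 days). Limbs scored 0–4 for clinical arthritis signs; 10 mice/group. One-way ANOVA with Fisher's LSD, P < 0.05.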

Progesterone receptor = target: T2, Progesterone receptor (Homo sapiens, UniProt P06401); experiment: Binding affinity to human recombinant progesterone-A receptor expressed in SF9 cells
T2 sequence (P06401 whole entry): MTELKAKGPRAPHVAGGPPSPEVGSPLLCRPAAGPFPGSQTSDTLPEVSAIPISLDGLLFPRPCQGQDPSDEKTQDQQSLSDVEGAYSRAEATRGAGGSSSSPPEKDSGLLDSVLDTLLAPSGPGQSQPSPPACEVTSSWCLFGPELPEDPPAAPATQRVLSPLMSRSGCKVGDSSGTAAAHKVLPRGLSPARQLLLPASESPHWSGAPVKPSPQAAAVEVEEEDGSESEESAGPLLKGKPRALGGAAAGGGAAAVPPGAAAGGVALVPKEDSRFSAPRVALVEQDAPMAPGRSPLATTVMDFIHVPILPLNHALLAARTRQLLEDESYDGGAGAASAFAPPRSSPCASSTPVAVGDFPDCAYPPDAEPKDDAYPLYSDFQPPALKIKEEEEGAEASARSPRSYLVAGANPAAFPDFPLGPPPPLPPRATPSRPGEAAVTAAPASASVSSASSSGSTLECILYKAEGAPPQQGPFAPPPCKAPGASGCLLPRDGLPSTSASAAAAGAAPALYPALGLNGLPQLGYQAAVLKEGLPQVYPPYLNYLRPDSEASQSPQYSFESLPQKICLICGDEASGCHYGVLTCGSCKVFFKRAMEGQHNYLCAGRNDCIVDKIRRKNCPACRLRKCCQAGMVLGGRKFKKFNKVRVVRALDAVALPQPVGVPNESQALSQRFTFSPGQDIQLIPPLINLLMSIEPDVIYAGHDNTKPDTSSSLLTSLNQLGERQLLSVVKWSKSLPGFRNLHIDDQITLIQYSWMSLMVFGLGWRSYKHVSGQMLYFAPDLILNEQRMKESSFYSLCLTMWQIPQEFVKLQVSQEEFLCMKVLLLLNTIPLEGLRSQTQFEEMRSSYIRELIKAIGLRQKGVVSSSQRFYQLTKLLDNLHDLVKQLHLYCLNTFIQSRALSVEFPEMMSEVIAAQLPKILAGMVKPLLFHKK
In short: (§2)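 Receptor source: extracts of SF-9 insect cells infected with recombinant baculovirus expressing the indicated receptor. Affinity was measured in a labeled-hormone binding assay.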

Androgen receptor = target: T3, Androgen receptor (Homo sapiens, UniProt P10275); experiment: Binding affinity to human recombinant androgen receptor expressed in SF9 cells
T3 sequence (P10275 whole entry): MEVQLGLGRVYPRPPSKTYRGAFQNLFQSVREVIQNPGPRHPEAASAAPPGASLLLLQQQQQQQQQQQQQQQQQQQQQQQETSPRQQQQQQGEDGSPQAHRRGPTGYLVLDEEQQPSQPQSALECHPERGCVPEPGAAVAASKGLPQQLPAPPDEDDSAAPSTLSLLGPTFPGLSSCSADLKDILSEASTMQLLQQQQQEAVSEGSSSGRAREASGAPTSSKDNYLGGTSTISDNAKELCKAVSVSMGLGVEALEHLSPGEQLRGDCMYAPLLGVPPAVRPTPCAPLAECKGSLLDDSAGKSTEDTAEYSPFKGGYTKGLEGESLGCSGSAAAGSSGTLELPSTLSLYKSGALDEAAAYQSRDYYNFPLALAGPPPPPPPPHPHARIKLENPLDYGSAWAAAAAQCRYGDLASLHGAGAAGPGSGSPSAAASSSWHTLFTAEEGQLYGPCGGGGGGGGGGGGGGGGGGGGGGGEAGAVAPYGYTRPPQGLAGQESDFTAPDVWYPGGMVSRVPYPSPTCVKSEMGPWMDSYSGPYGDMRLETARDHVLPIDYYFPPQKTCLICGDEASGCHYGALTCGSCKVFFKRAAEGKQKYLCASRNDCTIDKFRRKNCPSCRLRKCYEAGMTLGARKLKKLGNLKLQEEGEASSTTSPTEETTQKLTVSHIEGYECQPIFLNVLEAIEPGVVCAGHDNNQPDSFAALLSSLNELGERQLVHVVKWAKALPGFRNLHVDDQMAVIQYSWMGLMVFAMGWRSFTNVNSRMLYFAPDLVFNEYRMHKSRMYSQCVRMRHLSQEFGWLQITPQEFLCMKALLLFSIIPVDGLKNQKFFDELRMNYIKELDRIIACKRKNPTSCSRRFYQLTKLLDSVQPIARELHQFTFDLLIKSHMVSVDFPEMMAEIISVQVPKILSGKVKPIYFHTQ
In short: as §2

Mus musculus [4] = experiment: Toxicity in Swiss-Webster mouse assessed as decrease in bone formation at 30 mg/kg after 28 days; assay type: organism-based; set-up: dose 30 mg/kg; settings: in vivo, 672 h
In short: (§3)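 Male Swiss–Webster mice, three months old, singly housed on standard chow, dosed orally for 28 days (vehicle; 3, 10, 30 mg/kg). Alizarin red 30 mg/kg s.c. at baseline DXA and calcein 15 mg/kg s.c. at final DXA for labeling. Tibial cortical histomorphometry under epifluorescence. Periosteal BFR = double-labeled surface × MAR/periosteal perimeter.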

Mus musculus [5] = experiment: Toxicity in Swiss-Webster mouse assessed as increase in body fat at 10 mg/kg after 28 days; assay type: organism-based; set-up: dose 10 mg/kg; settings: in vivo, 672 h
In short: as §1

Mus musculus [6] = experiment: Toxicity in Swiss-Webster mouse assessed as decrease in bone formation at 3 mg/kg after 28 days; assay type: organism-based; set-up: dose 3 mg/kg; settings: in vivo, 672 h
In short: as §3

[7] = target: T4, Glucocorticoid receptor (Rattus norvegicus) (UniProt P06536); experiment: Activity at endogenous glucocorticoid receptor in rat H42E liver cells assessed as increase in transcriptional activation of pyruvate dehydrogenase kinase at 0.1 uM after 24 hrs by RT-PCR; assay type: cell-based
T4 sequence (whole entry): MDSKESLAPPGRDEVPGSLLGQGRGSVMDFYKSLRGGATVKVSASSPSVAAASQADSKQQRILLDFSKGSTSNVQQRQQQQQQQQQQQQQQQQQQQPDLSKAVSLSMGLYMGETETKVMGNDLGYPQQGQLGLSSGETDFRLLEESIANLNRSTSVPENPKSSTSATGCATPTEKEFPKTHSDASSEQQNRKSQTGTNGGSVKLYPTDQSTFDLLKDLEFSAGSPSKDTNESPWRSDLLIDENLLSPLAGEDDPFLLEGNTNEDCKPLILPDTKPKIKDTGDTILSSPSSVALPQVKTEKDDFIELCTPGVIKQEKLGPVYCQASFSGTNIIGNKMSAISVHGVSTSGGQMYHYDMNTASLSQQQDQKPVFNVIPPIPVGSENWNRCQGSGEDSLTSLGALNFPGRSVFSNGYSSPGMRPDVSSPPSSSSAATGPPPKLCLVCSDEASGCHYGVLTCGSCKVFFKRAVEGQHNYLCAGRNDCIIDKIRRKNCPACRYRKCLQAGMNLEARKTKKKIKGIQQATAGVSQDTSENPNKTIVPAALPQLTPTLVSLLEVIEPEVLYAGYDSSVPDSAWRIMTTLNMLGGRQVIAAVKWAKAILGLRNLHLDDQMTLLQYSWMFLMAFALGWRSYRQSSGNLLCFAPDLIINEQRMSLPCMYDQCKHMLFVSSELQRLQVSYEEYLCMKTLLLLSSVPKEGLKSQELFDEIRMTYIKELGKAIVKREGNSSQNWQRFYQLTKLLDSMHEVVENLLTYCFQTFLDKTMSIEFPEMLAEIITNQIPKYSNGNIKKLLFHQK
In short: (§4)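 H4IIE rat liver cells (endogenous GR) kept in 10% FBS, seeded overnight at 3.5 × 10^5 cells/well, then given vehicle or compound in 10% dextran/charcoal-treated FBS for 24 h. RNA extracted, first-strand cDNA made, real-time PCR run (40 cycles). Target signal divided by 36B4 control gene. Triplicate biological samples and triplicate assays per dose; one-way ANOVA with Dunnett's method.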

[8] = target: T4, Glucocorticoid receptor (Rattus norvegicus); experiment: Activity at endogenous glucocorticoid receptor in rat H42E liver cells assessed as increase in transcriptional activation of phosphoenol pyruvate carboxykinase at 0.01 uM after 24 hrs by RT-PCR; assay type: cell-based
In short: as §4

Mus musculus [9] = experiment: Toxicity in Swiss-Webster mouse assessed as increase in body fat at 30 mg/kg after 28 days; assay type: organism-based; set-up: dose 30 mg/kg; settings: in vivo, 672 h
In short: as §1

Mus musculus [10] = experiment: Toxicity in Swiss-Webster mouse assessed as decrease in bone formation at 10 mg/kg after 28 days; assay type: organism-based; set-up: dose 10 mg/kg; settings: in vivo, 672 h
In short: as §3

ED50 [1] | Ki (Progesterone receptor) | Ki (Androgen receptor) | Activity [7] | Activity [8] | SMILES | Activity (Mus musculus [2]) | Activity (Mus musculus [3]) | Activity (Mus musculus [4]) | Activity (Mus musculus [5]) | Activity (Mus musculus [6]) | Activity (Mus musculus [9]) | Activity (Mus musculus [10])
0.0001 µM |  |  |  |  | C[C@@H]1C[C@H]2[C@@H]3CCC4=CC(=O)C=C[C@]4(C)[C@@]3(F)[C@@H](O)C[C@]2(C)[C@@]1(O)C(=O)CO |  |  |  |  |  |  | 
 | 0.866 µM | 0.91 µM |  |  | COc1c(O)ccc2c1-c1ccc3c(c1/C(=C/c1cccc(C)c1F)O2)C(C)=CC(C)(C)N3 | Toxic | Active | Toxic |  |  |  | 
0.004 µM |  |  | Active | Active | C[C@]12C=CC(=O)C=C1CC[C@@H]1[C@@H]2[C@@H](O)C[C@@]2(C)[C@H]1CC[C@]2(O)C(=O)CO [PREDNISOLONE] |  | Active | Toxic | Toxic | Toxic | Toxic | Toxic
